Laboratory results reported in ChEMBL document CHEMBL1137637, “Quinuclidine derivatives as potential antiparasitics” (Antimicrob Agents Chemother, 2007).
Converted amounts (≈) assume the structure as drawn.

What was measured:
Leishmania amazonensis [1] = assay: Inhibition of sterol biosynthesis in Leishmania mexicana amazonensis promastigotes assessed as reduction in endogenous 5-dehydro episterol level at 10 uM after 96 hrs by gas-liquid chromatography; assay type: functional; set-up: scale not given: the % may be the effect or the level left
Outline: (§1)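 L. mexicana promastigotes exposed to compound for 96 h. Total lipids extracted and neutral sterols separated from polar lipids by silicic acid column chromatography. Sterols analysed by TLC and by quantitative capillary gas-liquid chromatography with mass spectrometry. Composition expressed as mass % of free sterols, compared with untreated control.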

L6 = assay: Cytotoxicity against rat L6 cells after 72 hrs by resazurin assay; assay type: cell-based; conditions: L6, 72 h
Outline: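 L-6 cells seeded at 4 × 10⁴ cells/ml in RPMI 1640 with 10% FBS and 2 mM L-glutamine. After 24 h, medium replaced with serial drug dilution and incubated for 72 h at 37°C in 5% CO2. Resazurin added for 2–4 h, fluorescence read at ex 536/em 588 nm. IC50 from sigmoidal curve. Duplicate, with an independent repeat for actives.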

Leishmania amazonensis [2] = assay: Inhibition of sterol biosynthesis in Leishmania mexicana amazonensis promastigotes assessed as reduction in endogenous episterol level at 10 uM after 96 hrs by gas-liquid chromatography; assay type: functional; set-up: scale not given: the % may be the effect or the level left; outline: as §1
Leishmania amazonensis [3] = assay: Inhibition of sterol biosynthesis in Leishmania mexicana amazonensis promastigotes assessed as reduction in endogenous cholesta-5,7,24-trien-3beta-ol level at 10 uM after 96 hrs by gas-liquid chromatography; assay type: functional; set-up: scale not given: the % may be the effect or the level left; outline: as §1
[4] = target: T1, Farnesyltransferase, putative (Leishmania major, UniProt Q4Q5W4); assay: Inhibition of Leishmania major recombinant squalene synthase expressed in Escherichia coli by liquid scintillation counter
T1 sequence (Q4Q5W4 whole entry): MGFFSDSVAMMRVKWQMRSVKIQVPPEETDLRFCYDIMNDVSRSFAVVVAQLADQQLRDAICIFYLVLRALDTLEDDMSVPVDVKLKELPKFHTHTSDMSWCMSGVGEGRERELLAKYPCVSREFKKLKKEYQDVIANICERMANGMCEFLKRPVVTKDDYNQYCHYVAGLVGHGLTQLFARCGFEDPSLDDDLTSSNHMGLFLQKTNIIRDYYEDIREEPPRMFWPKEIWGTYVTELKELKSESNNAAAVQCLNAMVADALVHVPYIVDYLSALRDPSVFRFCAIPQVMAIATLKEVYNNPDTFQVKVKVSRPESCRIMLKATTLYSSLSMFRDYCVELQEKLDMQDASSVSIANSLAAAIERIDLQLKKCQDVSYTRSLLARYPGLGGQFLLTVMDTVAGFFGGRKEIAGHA
Outline: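 Soluble E. coli extract expressing L. major SQS truncated by 16 N-terminal and 40 C-terminal residues. Buffer: 50 mM phosphate pH 7.4, 20 mM MgCl2, 5 mM CHAPS, 1% Tween 80, 10 mM DTT, BSA, 0.25 mM NADPH, and a glucose-6-phosphate/G6PDH regenerating system. Substrate 0.5 μM radiolabelled farnesyl pyrophosphate. Squalene band counted by scintillation. IC50 from hyperbolic plot of five concentrations in duplicate, usually run twice.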

Trypanosoma cruzi = assay: Antitrypanosomal activity against trypomastigotes of Trypanosoma cruzi Tulahuen C2C4 containing lacZ gene in rat L6 cells after 4 days by chlorophenol red-beta-D-galactopyranoside/Nonidet assay; assay type: functional, organism-based; conditions: Tulahuen C2C4, L6, 96 h
Outline: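 L-6 rat myoblasts seeded at 2,000 cells/well in RPMI 1640 with 10% FBS and 2 mM L-glutamine. After 24 h, 5,000 T. cruzi Tulahuen C2C4 lacZ trypomastigotes added with serial drug dilution. Incubated at 37°C in 5% CO2 for 4 days. CPRG/Nonidet substrate added and colour read at 540 nm after 2–4 h. IC50 from sigmoidal curve. Duplicate determinations.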

Leishmania amazonensis [5] = assay: Antileishmanial activity against Leishmania mexicana amazonensis promastigotes by trypan blue exclusion method; assay type: functional, organism-based
Outline: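 L. mexicana amazonensis promastigotes cultured in liver infusion-tryptose medium with lactalbumin and 10% FCS at 26°C, unagitated. Cultures started at 2 × 10⁶ cells/ml and drug added at 0.5–1 × 10⁷ cells/ml. Density counted by electronic particle counter and hemocytometer. Viability by trypan blue exclusion. Triplicate growth experiments.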

Squalene synthase = target: T2, Squalene synthase (Homo sapiens, UniProt P37268); assay: Inhibition of human recombinant squalene synthase expressed in Escherichia coli BL21(DE3 pLysS) up to 1 uM by liquid scintillation counter
T2 sequence (P37268 whole entry): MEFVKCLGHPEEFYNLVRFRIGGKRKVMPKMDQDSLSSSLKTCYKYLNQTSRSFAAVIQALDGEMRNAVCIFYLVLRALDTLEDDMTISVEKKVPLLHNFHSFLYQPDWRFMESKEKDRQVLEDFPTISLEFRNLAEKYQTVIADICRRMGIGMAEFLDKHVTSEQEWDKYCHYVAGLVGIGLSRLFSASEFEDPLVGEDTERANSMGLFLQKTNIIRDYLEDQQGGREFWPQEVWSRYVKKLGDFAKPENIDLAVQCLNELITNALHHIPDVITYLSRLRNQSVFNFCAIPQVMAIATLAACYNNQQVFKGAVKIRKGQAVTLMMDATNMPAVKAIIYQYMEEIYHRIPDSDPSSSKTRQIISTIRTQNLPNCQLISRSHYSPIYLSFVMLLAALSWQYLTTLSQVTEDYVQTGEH
Outline: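 Human SQS in extracts of E. coli BL21(DE3 pLysS) carrying pHSS16, assayed under the same conditions as the L. major enzyme. Buffer: phosphate pH 7.4, MgCl2, CHAPS, Tween 80, DTT, BSA, and NADPH with a regenerating system. Substrate 0.5 μM radiolabelled farnesyl pyrophosphate. Squalene band radioactivity counted by scintillation.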

Plasmodium falciparum = assay: Antiplasmodial activity after 48 hrs against chloroquine and pyrimethamine-resistant Plasmodium falciparum K1 in human erythrocytes by [3H]hypoxanthine uptake; assay type: functional, organism-based
Outline: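 P. falciparum K1 in human red cells in RPMI 1640 with 5% Albumax, exposed to serial drug dilutions. Incubated 48 h at 37°C under reduced oxygen, then 0.5 μCi [³H]hypoxanthine per well for 24 h more. Cells harvested onto glass-fibre filters and counted by scintillation. Result expressed as % of untreated control, with IC50 from sigmoidal curve. Duplicate, plus an independent repeat for actives.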

Leishmania amazonensis [6] = assay: Inhibition of sterol biosynthesis in Leishmania mexicana amazonensis promastigotes assessed as reduction in exogenous cholesterol level at 10 uM after 96 hrs by gas-liquid chromatography; assay type: functional; set-up: scale not given: the % may be the effect or the level left; outline: as §1
[7] = test system: Trypanosoma brucei rhodesiense; assay: Trypanocidal activity against Trypanosoma brucei rhodesiense STIB 900 bloodstream form after 72 hrs by resazurin assay; assay type: functional, organism-based; conditions: STIB 900, 72 h
Outline: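 T. b. rhodesiense STIB 900 bloodstream forms in MEM with 2-mercaptoethanol and 15% heat-inactivated horse serum, with serial drug dilutions. Incubated 72 h at 37°C in 5% CO2. Resazurin added for 2–4 h more, fluorescence read at ex 536/em 588 nm. IC50 from sigmoidal curve. Duplicate, with an independent repeat for actives.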

Leishmania amazonensis [8] = assay: Inhibition of sterol biosynthesis in Leishmania mexicana amazonensis promastigotes assessed as reduction in endogenous cholesta-7,24-dien-3beta-ol level at 10 uM after 96 hrs by gas-liquid chromatography; assay type: functional; set-up: scale not given: the % may be the effect or the level left; outline: as §1
Leishmania donovani = assay: Antileishmanial activity against Leishmania donovani MHOM/ET/67/L82 axenic amastigotes after 72 hrs by resazurin assay; assay type: functional, organism-based; conditions: MHOM/ET/67/L82, 72 h
Outline: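 L. donovani MHOM/ET/67/L82 amastigotes grown axenically at 37°C in synthetic minimal medium at pH 5.4 with 10% heat-inactivated FBS under 5% CO2. 1 × 10⁵ amastigotes per well with seven threefold dilutions, 30 to 0.041 μg/ml. After 72 h, resazurin added for 2–4 h more. Fluorescence read at ex 536/em 588 nm. IC50 taken from sigmoidal curve. Run in duplicate, with an independent repeat for actives.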

Leishmania amazonensis [9] = assay: Inhibition of sterol biosynthesis in Leishmania mexicana amazonensis promastigotes assessed as reduction in endogenous 5-dehydro episterol level at 1 uM after 96 hrs by gas-liquid chromatography; assay type: functional; set-up: scale not given: the % may be the effect or the level left; outline: as §1
Leishmania amazonensis [10] = assay: Inhibition of sterol biosynthesis in Leishmania mexicana amazonensis promastigotes assessed as reduction in endogenous cholesta-5,7,24-trien-3beta-ol level at 1 uM after 96 hrs by gas-liquid chromatography; assay type: functional; set-up: scale not given: the % may be the effect or the level left; outline: as §1
Leishmania amazonensis [11] = assay: Inhibition of sterol biosynthesis in Leishmania mexicana amazonensis promastigotes assessed as reduction in endogenous episterol level at 1 uM after 96 hrs by gas-liquid chromatography; assay type: functional; set-up: scale not given: the % may be the effect or the level left; outline: as §1
Leishmania amazonensis [12] = assay: Inhibition of sterol biosynthesis in Leishmania mexicana amazonensis promastigotes assessed as reduction in exogenous cholesterol level at 1 uM after 96 hrs by gas-liquid chromatography; assay type: functional; set-up: scale not given: the % may be the effect or the level left; outline: as §1
Leishmania amazonensis [13] = assay: Inhibition of sterol biosynthesis in Leishmania mexicana amazonensis promastigotes assessed as reduction in endogenous cholesta-5,7,24-trien-3beta-ol level at 3 uM after 96 hrs by gas-liquid chromatography; assay type: functional; set-up: scale not given: the % may be the effect or the level left; outline: as §1
Leishmania amazonensis [14] = assay: Inhibition of sterol biosynthesis in Leishmania mexicana amazonensis promastigotes assessed as reduction in endogenous 5-dehydro episterol level at 3 uM after 96 hrs by gas-liquid chromatography; assay type: functional; set-up: scale not given: the % may be the effect or the level left; outline: as §1
Leishmania amazonensis [15] = assay: Inhibition of sterol biosynthesis in Leishmania mexicana amazonensis promastigotes assessed as reduction in exogenous cholesterol level at 3 uM after 96 hrs by gas-liquid chromatography; assay type: functional; set-up: scale not given: the % may be the effect or the level left; outline: as §1
Leishmania amazonensis [16] = assay: Inhibition of sterol biosynthesis in Leishmania mexicana amazonensis promastigotes assessed as reduction in endogenous episterol level at 3 uM after 96 hrs by gas-liquid chromatography; assay type: functional; set-up: scale not given: the % may be the effect or the level left; outline: as §1

| Structure (SMILES) | Activity (Leishmania amazonensis [1]) | IC50 (L6) | Activity (Leishmania amazonensis [2]) | Activity (Leishmania amazonensis [3]) | IC50 [4] | IC50 (Trypanosoma cruzi) | MIC (Leishmania amazonensis [5]) | IC50 (Squalene synthase) | IC50 (Plasmodium falciparum) | Activity (Leishmania amazonensis [6]) | IC50 [7] | Activity (Leishmania amazonensis [8]) | IC50 (Leishmania donovani) | Activity (Leishmania amazonensis [14]) | Activity (Leishmania amazonensis [15]) | also measured |
| --- | --- | --- | --- | --- | --- | --- | --- | --- | --- | --- | --- | --- | --- | --- | --- | --- |
| C(=C1CN2CCC1CC2)c1ccc(C2OCCO2)cc1 | 54.9% | 212 µM | 11.7% | 12.7% | > 1000 nM | > 111 µM | > 10 µM | Not Active | 14200 nM | 14.1% | 12.5 µM | 6.7% | 38.6 µM |  |  |  |
| c1ccc(-c2ccc(CC3CN4CCC3CC4)cc2)cc1 (stereo not given) |  | 20.5 µM |  |  | > 1000 nM | 4.7 µM | 1 µM (≈ 0.277 µg/mL) | Not Active | 2800 nM |  | 0.7 µM |  | > 108 µM |  |  | Activity (Leishmania amazonensis [9]): 30.3%; Activity (Leishmania amazonensis [10]): 10.4%; Activity (Leishmania amazonensis [11]): 8.2%; Activity (Leishmania amazonensis [12]): 51.1% |
| O=Cc1ccc(/C=C2\CN3CCC2CC3)cc1 | 62% | > 396 µM | 8.2% | 14% | > 1000 nM | > 132 µM | > 10 µM | Not Active | > 22000 nM | 11.2% | 13.1 µM | 4.6% | > 132 µM |  |  |  |
| OC[C@H]1CC2CCN1C[C@@H]2C#Cc1ccc(OCc2ccccc2)cc1 (stereo not given in full) |  | 16.6 µM |  |  | > 1000 nM | 3.1 µM | 10 µM (≈ 3.47 µg/mL) |  | 1100 nM | >99% | 1.2 µM |  | 8 µM | 63.2% | 21.2% | Activity (Leishmania amazonensis [13]): 10.7%; Activity (Leishmania amazonensis [16]): 14.2% |
| C(=C1\CN2CCC1CC2)/c1ccc(C2OCCO2)cc1 | 57.9% | 239 µM |  |  | > 1000 nM | 30.2 µM | 10 µM (≈ 2.71 µg/mL) | Not Active | 10000 nM | 42.1% | 10.3 µM |  | 77.7 µM |  |  |  |
| C(=C1/CN2CCC1CC2)/c1ccc2ccccc2c1 |  | 25.6 µM |  |  | > 1000 nM | 2.8 µM | 3 µM (≈ 0.748 µg/mL) | Not Active | 900 nM |  | 0.5 µM |  | 88.2 µM | 42.2% | 57.8% |  |
